Experimental data as given in ChEMBL document CHEMBL5104205, “Design and evaluation of poly-nitrogenous adjuvants capable of potentiating antibiotics in Gram-negative bacteria” (RSC Med Chem, 2022).
Converted amounts (≈) assume the structure as drawn.

Columns and labels:
Escherichia coli [1] = assay: Antibiotic adjuvant activity against Kanamycin-treated wild type Escherichia coli ATCC 25922 assessed as bacterial growth inhibition by broth microdilution assay; type: functional
Outline: (§1)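 Broth microdilution per CLSI M100-S23. Antibiotics spanned 0–256 µg/mL (in DMSO or water), combined with adjuvant at 20, 50 or 100 µM (in DMSO). Inoculum was a 4–6 h culture in full-strength TSB. Plates ran 12–18 h at 37 °C, each treatment in triplicate. OD590 was blank-subtracted and normalized to vehicle growth. MIC is the lowest concentration giving ≥90% inhibition.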

Escherichia coli [2] = assay: Antibiotic adjuvant activity against Penicillin G-treated wild type Escherichia coli ATCC 25922 assessed as bacterial growth inhibition by broth microdilution assay; type: functional; outline: as §1
[3] = Drug uptake in wild type Escherichia coli ATCC 25922 assessed as drug accumulation across outer membrane; type: ADME
Outline: (§2)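 Cells were washed twice in PBS, aliquoted and pre-shaken 10 min at 37 °C. Compound was added and incubated 10 min at 37 °C, with CFU counted before and after. Samples were spun through cold silicone oil. Supernatants were quantified by LC-MS single-ion monitoring against calibration curves.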

Escherichia coli [4] = assay: Antibiotic adjuvant activity against Rifampicin-treated wild type Escherichia coli ATCC 25922 assessed as bacterial growth inhibition by broth microdilution assay; type: functional; outline: as §1
Pseudomonas aeruginosa [5] = assay: Antibiotic adjuvant activity against Novobiocin-treated Pseudomonas aeruginosa ATCC 9027 assessed as bacterial growth inhibition by broth microdilution assay; type: functional; outline: as §1
Pseudomonas aeruginosa [6] = assay: Antibiotic adjuvant activity against Penicillin G-treated Pseudomonas aeruginosa ATCC 9027 assessed as bacterial growth inhibition by broth microdilution assay; type: functional; outline: as §1
Escherichia coli [7] = assay: Antibiotic adjuvant activity against Ampicillin-treated wild type Escherichia coli ATCC 25922 assessed as bacterial growth inhibition by broth microdilution assay; type: functional; outline: as §1
Pseudomonas aeruginosa [8] = assay: Antibiotic adjuvant activity against Rifampicin-treated Pseudomonas aeruginosa ATCC 9027 assessed as bacterial growth inhibition by broth microdilution assay; type: functional; outline: as §1
[9] = Drug uptake in Pseudomonas aeruginosa ATCC 9027 assessed as drug accumulation across outer membrane; type: ADME; outline: as §2
Pseudomonas aeruginosa [10] = assay: Antibiotic adjuvant activity against Ampicillin-treated Pseudomonas aeruginosa ATCC 9027 assessed as bacterial growth inhibition by broth microdilution assay; type: functional; outline: as §1
Escherichia coli [11] = assay: Antibiotic adjuvant activity against Erythromycin-treated wild type Escherichia coli ATCC 25922 assessed as bacterial growth inhibition by broth microdilution assay; type: functional; outline: as §1
Pseudomonas aeruginosa [12] = assay: Antibiotic adjuvant activity against Erythromycin-treated Pseudomonas aeruginosa ATCC 9027 assessed as fold reduction in bacterial growth inhibition by broth microdilution assay; type: functional
Escherichia coli [13] = assay: Antibiotic adjuvant activity against Novobiocin-treated wild type Escherichia coli ATCC 25922 assessed as bacterial growth inhibition by broth microdilution assay; type: functional; outline: as §1
Pseudomonas aeruginosa [14] = assay: Antibiotic adjuvant activity against Erythromycin-treated Pseudomonas aeruginosa ATCC 9027 assessed as bacterial growth inhibition by broth microdilution assay; type: functional; outline: as §1
Pseudomonas aeruginosa [15] = assay: Antibiotic adjuvant activity against Kanamycin-treated Pseudomonas aeruginosa ATCC 9027 assessed as bacterial growth inhibition by broth microdilution assay; type: functional; outline: as §1
Escherichia coli [16] = assay: Antibacterial activity against wild type Escherichia coli ATCC 25922 assessed as bacterial growth inhibition by broth microdilution assay; type: functional
Pseudomonas aeruginosa [17] = assay: Antibacterial activity against Pseudomonas aeruginosa ATCC 9027 assessed as bacterial growth inhibition by broth microdilution assay; type: functional
Escherichia coli [18] = assay: Antibiotic adjuvant activity against Erythromycin-treated wild type Escherichia coli ATCC 25922 assessed as fold reduction in bacterial growth inhibition by broth microdilution assay; type: functional
Escherichia coli [19] = assay: Antibiotic adjuvant activity against Novobiocin-treated wild type Escherichia coli ATCC 25922 assessed as fold reduction in bacterial growth inhibition by broth microdilution assay; type: functional
Pseudomonas aeruginosa [20] = assay: Antibacterial activity against Pseudomonas aeruginosa ATCC 9027 assessed as bacterial growth inhibition at 1000 ug/ml by broth microdilution assay; type: functional
Escherichia coli [21] = assay: Antibacterial activity against wild type Escherichia coli ATCC 25922 assessed as bacterial growth inhibition at 100 ug/ml by broth microdilution assay; type: functional

SMILES	MIC (Escherichia coli [1]) [µg/mL]	MIC (Escherichia coli [2]) [µg/mL]	Drug uptake [3] [nmol]	MIC (Escherichia coli [4]) [µg/mL]	MIC (Pseudomonas aeruginosa [5]) [µg/mL]	MIC (Pseudomonas aeruginosa [6]) [µg/mL]	MIC (Escherichia coli [7]) [µg/mL]	MIC (Pseudomonas aeruginosa [8]) [µg/mL]	Drug uptake [9] [nmol]	MIC (Pseudomonas aeruginosa [10]) [µg/mL]	MIC (Escherichia coli [11]) [µg/mL]	fold change (FC) (Pseudomonas aeruginosa [12])	MIC (Escherichia coli [13]) [µg/mL]	MIC (Pseudomonas aeruginosa [14]) [µg/mL]	MIC (Pseudomonas aeruginosa [15]) [µg/mL]	MIC (Escherichia coli [16]) [µg/mL]	MIC (Pseudomonas aeruginosa [17]) [µg/mL]	further results
Cl.Cl.N=C(N)c1ccc(NC(=O)CCC(=O)Nc2ccc(C(=N)N)cc2)cc1	64	64	1	4	256	> 256	16	16	0.9	128	128	2	64	64	> 64	–	–	–
CC1(C)S[C@@H]2[C@H](NC(=O)[C@H](N)c3ccccc3)C(=O)N2[C@H]1C(=O)O [AMPICILLIN]	–	–	< 0.06	–	–	–	–	–	< 0.06	–	–	–	–	–	–	16 (≈ 45.8 µM)	128 (≈ 366 µM)	–
CO[C@@H]1[C@@H](OC(N)=O)[C@@H](O)[C@H](Oc2ccc3c(O)c(NC(=O)c4ccc(O)c(CC=C(C)C)c4)c(=O)oc3c2C)OC1(C)C [NOVOBIOCIN]	–	–	–	–	–	–	–	–	–	–	–	–	–	–	–	128 (≈ 209 µM)	256 (≈ 418 µM)	–
Cl.Cl.N=C(N)Nc1ccc(NC(=O)CCC(=O)Nc2ccc(NC(=N)N)cc2)cc1	64	64	1.1	8	256	> 256	16	16	1.1	128	64	2	64	64	> 64	–	–	fold change (FC) (Escherichia coli [18]): 2; fold change (FC) (Escherichia coli [19]): 2; inhibition at 1000 µg/mL (Pseudomonas aeruginosa [20]): 33%; inhibition at 100 µg/mL (Escherichia coli [21]): 18%
NC[C@H]1O[C@H](O[C@H]2[C@H](O)[C@@H](O[C@H]3O[C@H](CO)[C@@H](O)[C@H](N)[C@H]3O)[C@H](N)C[C@@H]2N)[C@H](O)[C@@H](O)[C@@H]1O [KANAMYCIN]	–	–	–	–	–	–	–	–	–	–	–	–	–	–	–	64 (≈ 132 µM)	> 64	–
Cl.Cl.Nc1ccc(NC(=O)CCC(=O)Nc2ccc(N)cc2)cc1	64	64	3.3	8	256	> 256	16	16	2	128	128	2	128	64	> 64	–	–	–
CO[C@H]1/C=C/O[C@@]2(C)Oc3c(C)c(O)c4c(O)c(c(/C=N/N5CCN(C)CC5)c(O)c4c3C2=O)NC(=O)/C(C)=C\C=C\[C@H](C)[C@H](O)[C@@H](C)[C@@H](O)[C@@H](C)[C@H](OC(C)=O)[C@@H]1C [RIFAMPIN]	–	–	–	–	–	–	–	–	–	–	–	–	–	–	–	8 (≈ 9.72 µM)	16 (≈ 19.4 µM)	–
CC1(C)S[C@@H]2[C@H](NC(=O)Cc3ccccc3)C(=O)N2[C@H]1C(=O)O [PENICILLIN G]	–	–	–	–	–	–	–	–	–	–	–	–	–	–	–	64 (≈ 191 µM)	> 256	–
CC[C@H]1OC(=O)[C@H](C)[C@@H](O[C@H]2C[C@@](C)(OC)[C@@H](O)[C@H](C)O2)[C@H](C)[C@@H](O[C@@H]2O[C@H](C)C[C@H](N(C)C)[C@H]2O)[C@](C)(O)C[C@@H](C)C(=O)[C@H](C)[C@@H](O)[C@]1(C)O [ERYTHROMYCIN]	–	–	–	–	–	–	–	–	–	–	–	–	–	–	–	128 (≈ 174 µM)	128 (≈ 174 µM)	–
Cl.Cl.N=C(N)Nc1ccc(NC(=O)CCC(=O)Nc2ccc(N)cc2)cc1	64	64	1.3	8	256	> 256	16	16	0.3	128	64	2	64	64	> 64	–	–	fold change (FC) (Escherichia coli [18]): 2
O=C(O)c1cn(C2CC2)c2cc(N3CCNCC3)c(F)cc2c1=O [CIPROFLOXACIN]	–	–	2.4	–	–	–	–	–	1.8	–	–	–	–	–	–	–	–	–
